As a reminder, the IC50 is the concentration that inhibits the measured activity by half. Usually CC50 stands for the concentration giving 50% cytotoxicity. The term Ki denotes a dissociation constant, usually derived from enzyme kinetics or from competition with a known ligand. Read a high Ki as a looser hold on the target.

The nature of data set [1]: Inhibition of Bacillus anthracis replicative DNA helicase using Hel-5'FAM:Hel-3'BHQ as substrate assessed as DNA duplex strand unwinding by FRET assay.
Data set [2] in a line: Inhibition of Staphylococcus aureus replicative DNA helicase using Hel-5'FAM:Hel-3'BHQ as substrate assessed as DNA duplex strand unwinding by FRET assay.
For a further data set, the system named is HeLa. In words: Cytotoxicity against human HeLa cells by MTT assay in presence of serum free media. In kind it is cell-based. On the technique in general: Tetrazolium dyes change colour on reduction, which living cells bring about.
Data set [3] in a line: (§1) Competitive inhibition of Staphylococcus aureus replicative DNA helicase using DNA as substrate by Dixon plot analysis. In short, it runs like this: (§2)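 FRET-based strand-unwinding assay with S. aureus replicative DNA helicase. An inhibitor dilution series was run at several oligonucleotide (DNA substrate) concentrations, the lowest being 3 nM. IC50 at each level came from 4-parameter curve fitting. Ki and the inhibition mode were derived from a Dixon plot of the DNA-variation data.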

In data set [4] the test system is Staphylococcus aureus. In words: Inhibition of Staphylococcus aureus single-strand DNA-stimulated replicative DNA helicase ATPase activity assessed as release of inorganic phosphate at 50 uM after 30 mins by malachite green assay.
Data set [5] is described as follows: (§3) Non-competitive inhibition of Staphylococcus aureus replicative DNA helicase using ATP as substrate. In short, it runs like this:
(§4)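 S. aureus replicative DNA helicase was tested in a FRET-based unwinding assay. An inhibitor dilution series was run across several ATP concentrations. IC50 at each ATP level came from 4-parameter curve fitting, and the mode of inhibition was assigned from how IC50 shifted with ATP concentration.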

The subject of a further data set is Bacillus anthracis. In words: Antibacterial activity against Bacillus anthracis Sterne assessed as inhibition of incorporation of radiolabeled precursors into DNA. In kind it is functional, organism-based.
The test system of data set [6] is Staphylococcus aureus. Described as §1. In short, it runs like this: as §2
Data set [7] concerns Staphylococcus aureus. The data set is described as §3. In short, it runs like this:
as §4

Data set [8] in a line: Selectivity index, ratio of CC50 for human HeLa cells to IC50 for Staphylococcus aureus replicative DNA helicase. The format is functional.

Structures are written as SMILES. The source made the active and inactive calls. The calls are words filed in the database; no cut-off is given here.

With `CSc1nc2ccc3nc(NC(=O)c4ccc5c(c4)OCCO5)sc3c2s1`, the IC50 in data set [1] amounted to 3 µM. Turning to `COC(=O)c1ccc(C(=O)Nc2nc3ccc4nc(SC)sc4c3s2)cc1`, the IC50 in [1] came to 3.7 µM. For the molecule `CSc1nc2ccc3nc(NC(=O)c4cccs4)sc3c2s1`, in [1], the IC50 came to 90 µM. Turning to `COc1cccc(C(=O)Nc2nc3ccc4nc(NCC(C)C)sc4c3s2)c1`, the results for the IC50 in [1] and in data set [2] were 13 µM and 9 µM, respectively. Moreover, the CC50 in the data set with HeLa turned out to be 44 µM. Turning to `CSc1nc2ccc3nc(NC(=O)c4ccc(N(C)C)cc4)sc3c2s1`, the IC50 in data set [1] is 2.4 µM.

Consider `CSc1nc2ccc3nc(NC(=O)c4ccccc4Br)sc3c2s1`, for which the 50% inhibitory concentration (IC50) in data set [1] is > 100 µM. `COc1cc(C(=O)Nc2nc3ccc4nc(NCCN(C)C)sc4c3s2)cc(OC)c1OC`: the 50% inhibitory concentration (IC50) in [1] and in data set [2] was 0.2 µM each time. The CC50 in the data set on HeLa was < 0.78 µM. As to `CCN(CC)c1ccc(C(=O)Nc2nc3ccc4nc(SC)sc4c3s2)cc1`, in data set [1], the half-maximal inhibitory concentration (IC50) is > 100 µM. Consider `COc1ccc(C(=O)Nc2nc3ccc4nc(SC)sc4c3s2)cc1`, for which the 50% inhibitory concentration (IC50) in data set [1] stood at 2.2 µM. `CSc1nc2ccc3nc(NC(=O)CN4C(=O)CCC4=O)sc3c2s1`: the IC50 in data set [1] is > 100 µM.

`COc1cc2ccccc2cc1C(=O)Nc1nc2ccc3nc(SC)sc3c2s1`: the IC50 in data set [1] is > 50 µM.

As to `CSc1nc2ccc3nc(NC(=O)COc4ccc(Cl)cc4Cl)sc3c2s1`, the IC50 in [1] was > 100 µM.

For `CNc1nc2ccc3nc(NC(=O)c4cccc(OC)c4)sc3c2s1`, the IC50 in data set [1] was found to be 0.5 µM; in data set [2], 2.2 µM; in data set [5] it was 2 µM. In [3], the affinity, expressed as Ki, was 2 µM. The inhibition result in the data set on Staphylococcus aureus [4] is “inactive”. Further, in the data set on HeLa, the 50% cytotoxic concentration (CC50) is > 100 µM.

In the case of `COc1ccc(C(=O)Nc2nc3ccc4nc(SC)sc4c3s2)cc1OC`, the IC50 in [1] turned out to be 2.1 µM.

Turning to `CSc1nc2ccc3nc(NC(=O)c4ccc(C(C)(C)C)cc4)sc3c2s1`, in [1], the IC50 is > 100 µM. In the case of `CSc1nc2ccc3nc(NC(=O)c4ccc(Oc5ccccc5)cc4)sc3c2s1`, the IC50 in data set [1] is > 100 µM. As to `COc1cccc(C(=O)Nc2nc3ccc4nc(NCCN(C)C)sc4c3s2)c1`, the IC50 in data set [1] and in data set [2] was 1 µM throughout. As for `CSc1nc2ccc3nc(NC(=O)c4ccc(C)cc4)sc3c2s1`, the IC50 in [1] amounted to 7.6 µM. `COc1cc(C(=O)Nc2nc3ccc4nc(N5CCN(C)CC5)sc4c3s2)cc(OC)c1OC`: the 50% inhibitory concentration (IC50) came out at 0.2 µM in [1], 10 µM in the data set with Bacillus anthracis and 0.2 µM in [2]. Further, the CC50 in the data set with HeLa was found to be 2.8 µM. Take `CSc1nc2ccc3nc(NC(=O)c4ccc(N5C(=O)CCC5=O)cc4)sc3c2s1`: the 50% inhibitory concentration (IC50) in [1] worked out at 1.3 µM.

With `CSc1nc2ccc3nc(NC(=O)CCc4ccccc4)sc3c2s1`, the IC50 in data set [1] is > 100 µM. Take `CSc1nc2ccc3nc(NC(=O)c4ccccc4Cl)sc3c2s1`: in [1], the concentration for half-maximal inhibition (IC50) was > 100 µM. Consider `CCOc1ccc(C(=O)Nc2nc3ccc4nc(SC)sc4c3s2)cc1`, for which the half-maximal inhibitory concentration (IC50) in [1] turned out to be 6.9 µM. As for `COc1cccc(C(=O)Nc2nc3ccc4nc(N5CCOCC5)sc4c3s2)c1`, the results for the IC50 in data set [1] and in data set [2] were 2.3 µM and 3 µM, respectively. In addition, the cytotoxic concentration (CC50) with HeLa was > 100 µM. As to `CSc1nc2ccc3nc(NC(=O)c4c(F)cccc4F)sc3c2s1`, the IC50 in data set [1] worked out at 64.5 µM. For `COc1cc(C(=O)Nc2nc3ccc4nc(SC)sc4c3s2)cc(OC)c1OC`, the IC50 in data set [1] came to 0.7 µM; in [2], 0.4 µM. In addition, the CC50 with HeLa is > 100 µM. Turning to `CSc1nc2ccc3nc(NC(=O)Cc4ccccc4)sc3c2s1`, in data set [1], the IC50 came to 47 µM. Take `CSc1nc2ccc3nc(NC(=O)C4CC4)sc3c2s1`: the IC50 in data set [1] was > 100 µM. `COc1c(C(=O)Nc2nc3ccc4nc(SC)sc4c3s2)cnn1C`: the concentration for half-maximal inhibition (IC50) in data set [1] was > 100 µM.

For the molecule `COc1cc(C(=O)Nc2nc3ccc4nc(NCCO)sc4c3s2)cc(OC)c1OC`, the figures for the IC50 (in data set [1]; in the data set on Bacillus anthracis; in data set [2]) were 0.2 µM, 17 µM and 0.3 µM, respectively. Also, the inhibition entry with Staphylococcus aureus [6] and in the data set on Staphylococcus aureus [7] was “Active” throughout. In addition, the CC50 with HeLa was > 100 µM.

As to `CSc1nc2ccc3nc(NC(=O)c4cccc([N+](=O)[O-])c4)sc3c2s1`, the IC50 in data set [1] was found to be 2.8 µM. Still for that read-out and setting: the value for `CSc1nc2ccc3nc(NC(=O)c4ccco4)sc3c2s1` was 102 µM. Take `COc1cc(/C=N/c2nc3ccc4nc(SC)sc4c3s2)cc(OC)c1OC`: the IC50 in data set [2] is > 100 µM. Regarding `CSc1nc2ccc3nc(NC(=O)c4ccc(C#N)cc4)sc3c2s1`, the half-maximal inhibitory concentration (IC50) in data set [1] was 11 µM. Consider `COc1cccc(C(=O)Nc2nc3ccc4nc(NC5CCCCC5)sc4c3s2)c1`, for which the IC50 was 90 µM in data set [1] and > 100 µM in data set [2]. For the molecule `CSc1nc2ccc3nc(NC(=O)c4cccc(N(C)C)c4)sc3c2s1`, the IC50 in [1] stood at 36 µM. For the molecule `CNc1nc2ccc3nc(NC(=O)c4cc(OC)c(OC)c(OC)c4)sc3c2s1`, the IC50 in [1] and in data set [2] was 0.2 µM throughout. In addition, the inhibition result in the data set on Staphylococcus aureus [6] and in the data set on Staphylococcus aureus [7] was “Active” each time. The inhibition result with Staphylococcus aureus [4] is “inactive”. In addition, in [8], the “Ratio CC50/IC50” value is listed as >500. In addition, the 50% cytotoxic concentration (CC50) with HeLa was > 100 µM. As for `CSc1nc2ccc3nc(NC(=O)c4c(C)cnn4C)sc3c2s1`, in [1], the IC50 is > 50 µM. Take `CSc1nc2ccc3nc(NC(=O)c4cccc(N5C(=O)CCC5=O)c4)sc3c2s1`: the half-maximal inhibitory concentration (IC50) in data set [1] was 5 µM; in data set [2], 12 µM. For the same molecule, the CC50 in the data set with HeLa is > 100 µM. For the molecule `COc1ccc(C(=O)Nc2nc3ccc4nc(SC)sc4c3s2)c(OC)c1`, the IC50 in data set [1] was > 100 µM. Same read-out and setting: the value for `CSc1nc2ccc3nc(NC(=O)c4cnccn4)sc3c2s1` was 28 µM.

On to `COc1cc(C(=O)Nc2nc3ccc4nc(NCCN5CCOCC5)sc4c3s2)cc(OC)c1OC`, for which the half-maximal inhibitory concentration (IC50) in data set [1] and in [2] was 0.2 µM in each case. Moreover, the CC50 in the data set with HeLa was found to be 5.7 µM. Take `COc1cc(OC)cc(C(=O)Nc2nc3ccc4nc(SC)sc4c3s2)c1`: the IC50 in [1] amounted to 1.7 µM. Take `CSc1nc2ccc3nc(NC(=O)c4cc(C)no4)sc3c2s1`: the concentration for half-maximal inhibition (IC50) in [1] was > 50 µM. On to `COc1cccc(C(=O)Nc2nc3ccc4nc(NCCN5CCOCC5)sc4c3s2)c1`, for which the IC50 in [1] was found to be 0.5 µM; in data set [2], 2.2 µM. Also, the CC50 in the data set on HeLa was 9.6 µM.

`CSc1nc2ccc3nc(NC(=O)c4ccc(Cl)cc4)sc3c2s1`: in data set [1], the half-maximal inhibitory concentration (IC50) came to 5 µM. Take `CSc1nc2ccc3nc(NC(=O)c4ccccc4F)sc3c2s1`: the 50% inhibitory concentration (IC50) in data set [1] is 50 µM. On to `COc1cccc(C(=O)Nc2nc3ccc4nc(NCc5ccccc5)sc4c3s2)c1`, for which the IC50 in data set [1] is 75 µM; in [2], > 100 µM. For the molecule `CSc1nc2ccc3nc(NC(=O)c4ccc(C)c(C)c4)sc3c2s1`, the IC50 in [1] is 3.2 µM. For `CSc1nc2ccc3nc(NC(=O)c4cccc(Cl)c4)sc3c2s1`, in data set [1], the 50% inhibitory concentration (IC50) amounted to 5.3 µM.

As to `CCN(CC)S(=O)(=O)c1ccc(C(=O)Nc2nc3ccc4nc(SC)sc4c3s2)cc1`, the half-inhibitory concentration (IC50) in [1] was > 100 µM.

As to `CSc1nc2ccc3nc(NC(=O)c4ccc(OC(C)C)cc4)sc3c2s1`, the concentration for half-maximal inhibition (IC50) in [1] is > 100 µM. On the same count and under the same terms, then `CSc1nc2ccc3nc(NC(=O)c4ccccc4C)sc3c2s1`, with 6.6 µM.

Turning to `CCCNc1nc2ccc3nc(NC(=O)c4cccc(OC)c4)sc3c2s1`, the half-maximal inhibitory concentration (IC50) in data set [1] turned out to be 1.1 µM; in data set [2], 1.3 µM. Also, the CC50 in the data set with HeLa was < 0.08 µM. On to `COc1cc(CNc2nc3ccc4nc(SC)sc4c3s2)cc(OC)c1OC`, for which the IC50 in [2] is > 100 µM. With `CSc1nc2ccc3nc(NC(=O)c4cccc(Br)c4)sc3c2s1`, the IC50 in data set [1] was 2.3 µM. On to `COc1cccc(C(=O)Nc2nc3ccc4nc(NC(C)C)sc4c3s2)c1`, for which the IC50 was 65 µM in data set [1] and 80 µM in data set [2]. In the case of `COc1cccc(C(=O)Nc2nc3ccc4nc(NCCO)sc4c3s2)c1`, the concentration for half-maximal inhibition (IC50) in data set [1] was 2.2 µM; in [2] it was 4.2 µM. Further, the CC50 in the data set on HeLa is > 100 µM.

Regarding `CSc1nc2ccc3nc(NC(=O)c4cccc(F)c4)sc3c2s1`, the concentration for half-maximal inhibition (IC50) in [1] came to 3.3 µM.

For the molecule `CSc1nc2ccc3nc(NC(=O)c4ccccc4Oc4ccccc4)sc3c2s1`, the IC50 in data set [1] was > 100 µM.

Turning to `COc1cccc(C(=O)Nc2nc3ccc4nc(SC)sc4c3s2)c1`, the IC50 is 12.5 µM in [1] and 6.6 µM in data set [2]. Also, in the data set with HeLa, the 50% cytotoxic concentration (CC50) was determined as 12.4 µM. Turning to `COc1cccc(OC)c1C(=O)Nc1nc2ccc3nc(SC)sc3c2s1`, in data set [1], the half-inhibitory concentration (IC50) was > 100 µM.

The values are drawn from ChEMBL document CHEMBL2390890, “Optimization of a novel potent and selective bacterial DNA helicase inhibitor scaffold from a high throughput screening hit” (Bioorg Med Chem Lett, 2013).
